# Data published in ChEMBL document CHEMBL3414523, “FimH antagonists: bioisosteres to improve the in vitro and in vivo PK/PD profile” (J Med Chem, 2015).
# Tests used:
# [1] = Apparent permeability across apical to basolateral side in human Caco2 cells by LC/MS analysis; conditions: Caco-2
# [2] = Displacement of n-heptyl 2-deoxy-alpha-D-mannopyranoside from Escherichia coli recombinant 6-His-tagged FimH CRD expressed in Escherichia coli HM125 after 20 mins by isothermal titration calorimetry
# [3] = physchem; conditions: octanol/water, pH 7.4
# [4] = Kinetic solubility of the compound at 0.1 to 0.5 mM at pH 7.6 after 15 hrs by UV/Vis spectrophotometry; assay type: physicochemical; conditions: buffer, read-out: Kinetic_solubility
# [5] = Displacement of fluorescently labeled 3'-chloro-N-(2-(3-(3',6'-dihydroxy-3-oxo-3H-spiro[isobenzofuran-1,9'-xanthene]-5-yl)thioureido)ethyl)-4'-((2R,3S,4S,5S,6R)-3,4,5-trihydroxy-6-(hydroxymethyl)tetrahydro-2H-pyran-2-yloxy)biphenyl-4-carboxamide from Escherichia coli recombinant 6-His-tagged FimH CRD expressed in Escherichia coli HM125 after 24 hrs by fluorescence polarization assay
# Outline: (§1)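 Competitive fluorescence polarization with His6-tagged FimH CRD (thrombin cleavage site) and fixed fluorescent reporter ligand, 24 h incubation to reach equilibrium; polarized excitation 485 nm, emission 528 nm on a plate reader. IC50 from four-parameter nonlinear least-squares fit, converted to KD by a modified Cheng–Prusoff equation accounting for ligand depletion.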
# [6] = Half life in rat liver microsomes at 2 uM after 10 mins by LC/MS/MS analysis
# [7] = Apparent permeability across basolateral to apical side in human Caco2 cells by LC/MS analysis; conditions: Caco-2
# [8] = Plasma protein binding in human by equilibrium dialysis method; assay type: ADME, cell-free; conditions: read-out: PPB (converted)
# [9] = physchem; conditions: buffer, pH 7.4
# [10] = Lipophilicity, log P of the compound; assay type: physicochemical; conditions: octanol/water
# [11] = Binding affinity to Escherichia coli recombinant 6-His-tagged FimH CRD expressed in Escherichia coli HM125 by isothermal titration calorimetry
# [12] = Kinetic solubility of the compound at 0.1 to 0.5 mM at pH 3 to 7.4 after 15 hrs by UV/Vis spectrophotometry; assay type: physicochemical; conditions: buffer, read-out: Kinetic_solubility
# [13] = Kinetic solubility of the compound at 0.1 to 0.5 mM at pH 6.51 after 15 hrs by UV/Vis spectrophotometry; assay type: physicochemical; conditions: buffer, read-out: Kinetic_solubility
# [14] = Half life in rat liver microsomes at 2 uM after 10 mins by LC/MS/MS analysis in presence of NADPH; assay type: ADME
# [15] = Cmax in urine of C3H/HeN mouse at 50 mg/kg, iv; assay type: ADME, organism-based; parameters: dose 50 mg/kg, route intravenous
# [16] = test system: Mus musculus; assay: Volume of distribution in C3H/HeN mouse at 50 mg/kg, iv; assay type: ADME, organism-based; parameters: dose 50 mg/kg, route intravenous; conditions: in vivo
# [17] = test system: Mus musculus; assay: Half life in C3H/HeN mouse at 50 mg/kg, iv; assay type: ADME, organism-based; parameters: dose 50 mg/kg, route intravenous; conditions: in vivo
# [18] = AUC (0 to infinity) in C3H/HeN mouse at 50 mg/kg, iv; assay type: ADME, organism-based; parameters: time infinity, dose 50 mg/kg, route intravenous; conditions: plasma
# [19] = Effective permeability coefficient, log Pe after 16 hrs by PAMPA; assay type: ADME
# [20] = Kinetic solubility of the compound at 0.1 to 0.5 mM at pH 6.61 after 15 hrs by UV/Vis spectrophotometry; assay type: physicochemical; conditions: buffer, read-out: Kinetic_solubility
# [21] = test system: Mus musculus; assay: Total clearance in C3H/HeN mouse at 50 mg/kg, iv; assay type: ADME, organism-based; parameters: dose 50 mg/kg, route intravenous; conditions: in vivo
# [22] = Initial plasma concentration in C3H/HeN mouse at 50 mg/kg, iv; assay type: ADME, organism-based; parameters: dose 50 mg/kg, route intravenous
# [23] = Binding affinity to Escherichia coli recombinant 6-His-tagged FimH CRD expressed in Escherichia coli HM125 after 24 hrs by competitive fluorescence polarization assay; outline: as §1
# [24] = Dissociation constant, pKa of the compound by NMR spectroscopy; assay type: physicochemical
# [25] = physchem; conditions: buffer, pH 3
# [26] = Cmax in urine of C3H/HeN mouse at 0.625 mg/kg, iv; assay type: ADME, organism-based; parameters: dose 0.625 mg/kg, route intravenous
# [27] = test system: Escherichia coli; assay: Inhibition of adhesion of Escherichia coli UTI89 clinical isolate to human 5637 cells assessed as MAC90 after 10 mins by flow cytometry; assay type: functional
# [28] = test system: Mus musculus; assay: Volume of distribution in C3H/HeN mouse at 0.625 mg/kg, iv; assay type: ADME, organism-based; parameters: dose 0.625 mg/kg, route intravenous; conditions: in vivo
# [29] = test system: Escherichia coli; assay: (§2) Antimicrobial activity against Escherichia coli UTI89 infected in C3H/HeN mouse urinary tract infection model assessed as bacterial load reduction in kidney at 10 mg/kg, po formulated with 5% DMSO in PBS containing 1% Tween 80 administered 40 mins prior to infection measured after 3 hrs relative to control; assay type: functional
# [30] = AUC (0 to infinity) in C3H/HeN mouse at 0.625 mg/kg, iv; assay type: ADME, organism-based; parameters: time infinity, dose 0.625 mg/kg, route intravenous; conditions: plasma
# [31] = Total clearance in C3H/HeN mouse at 0.625 mg/kg, iv; assay type: ADME, organism-based; parameters: dose 0.625 mg/kg, route intravenous; conditions: in vivo
# [32] = Initial plasma concentration in C3H/HeN mouse at 0.625 mg/kg, iv; assay type: ADME, organism-based; parameters: dose 0.625 mg/kg, route intravenous
# [33] = test system: Escherichia coli; assay: Antimicrobial activity against Escherichia coli UTI89 infected in C3H/HeN mouse urinary tract infection model assessed as bacterial load reduction in bladder at 1.25 mg/kg, po administered 40 mins prior to infection measured after 3 hrs (reference value: 6.6 log10 CFU); assay type: functional
# [34] = test system: Mus musculus; assay: Half life in C3H/HeN mouse at 0.625 mg/kg, iv; assay type: ADME, organism-based; parameters: dose 0.625 mg/kg, route intravenous; conditions: in vivo
# [35] = test system: Escherichia coli; assay: as §2, with “bladder” for “kidney”; assay type: functional
# [36] = test system: Escherichia coli; assay: Antimicrobial activity against Escherichia coli UTI89 infected in C3H/HeN mouse urinary tract infection model assessed as bacterial load reduction in kidney at 1.25 mg/kg, po administered 40 mins prior to infection measured after 3 hrs (reference value: 6 log10 CFU); assay type: functional
Compound,Papp A→B [1] [nm/s],"logD at 2 h, 1 µM [3]","half-life at 10 min, 2 µM ([6]; liver microsomes) [min]",Papp B→A [7] [nm/s],fraction unbound [8],"solubility kinetic at 15 h, 500 µM [9] [mg/mL]",Kd [2] [nM],Kd [5] [nM],also measured
OC[C@H]1O[C@H](Oc2ccc(-c3ccccc3)cc2)[C@@H](O)[C@@H](O)[C@@H]1O,100,2.1,,190,0.07,0.021,,15.1,logP [10]: 2.1; Kd [11]: 17.7 nM
COC(=O)c1ccc(-c2ccc(O[C@H]3O[C@H](CO)[C@@H](O)[C@H](O)[C@@H]3O)cc2)cc1,42.3,2.14,,,,,,3.6,solubility kinetic at 15 h [13]: 0.0338 mg/mL; half-life at 2 µM [14]: 1 min
O=C(NCCNC(=S)Nc1ccc2c(c1)C(=O)OC21c2ccc(O)cc2Oc2cc(O)ccc21)c1ccc(-c2ccc(O[C@H]3O[C@H](CO)[C@@H](O)[C@H](O)[C@@H]3O)c(Cl)c2)cc1,,,,,,,,,Kd [23]: 1.7 nM
OC[C@H]1O[C@H](Oc2ccc(-c3ccc(-c4nnn[nH]4)cc3)cc2)[C@@H](O)[C@@H](O)[C@@H]1O,,,,,,,,5.7,pKa [24]: 3.7
NC(=O)c1ccc(-c2ccc(O[C@H]3O[C@H](CO)[C@@H](O)[C@H](O)[C@@H]3O)cc2)cc1,1.2,0.5,,6.1,,0.012,,2.8,
CNC(=O)c1ccc(-c2ccc(O[C@H]3O[C@H](CO)[C@@H](O)[C@H](O)[C@@H]3O)cc2)cc1,11,0.8,,8.7,,0.122,4.3,2.9,
CS(=O)(=O)c1ccc(-c2ccc(O[C@H]3O[C@H](CO)[C@@H](O)[C@H](O)[C@@H]3O)cc2)cc1,3.6,0.4,> 60,17.6,0.01,0.246,3,1.7,
O=C(NCCOCCOCCNC(=S)Nc1ccc2c(c1)C(=O)OC21c2ccc(O)cc2Oc2cc(O)ccc21)c1ccc(-c2ccc(O[C@H]3O[C@H](CO)[C@@H](O)[C@H](O)[C@@H]3O)c(Cl)c2)cc1,,,,,,,,,Kd [23]: 9.9 nM

# The next lines start with results.
Papp A→B [1] [nm/s],"logD at 2 h, 1 µM [3]","half-life at 10 min, 2 µM ([6]; liver microsomes) [min]",Papp B→A [7] [nm/s],fraction unbound [8],"solubility kinetic at 15 h, 500 µM [9] [mg/mL]",Compound,Kd [2] [nM],Kd [5] [nM],also measured
20,1.4,> 60,132,0.01,,N#Cc1ccc(-c2ccc(O[C@H]3O[C@H](CO)[C@@H](O)[C@H](O)[C@@H]3O)cc2)cc1,2.8,2,solubility kinetic at 15 h [4]: 0.186 mg/mL
70,,,94,,,CCCCCCCO[C@H]1O[C@H](CO)[C@@H](O)[C@H](O)[C@@H]1O,,28.3,"Kd [11]: 28.9 nM; solubility kinetic at 15 h [12]: > 3 mg/mL; half-life at 10 min, 2 µM ([6]; microsomes): 13 min"
,< -1.5,> 60,,,,O=C(O)c1ccc(-c2ccc(O[C@H]3O[C@H](CO)[C@@H](O)[C@H](O)[C@@H]3O)cc2)cc1,,17.9,Cmax [15]: 300 µg/mL; Vz [16]: 25.2 mL; t1/2 [17]: 19.8 min; Kd [11]: 15 nM; AUC(0-inf) [18]: 23.5 µg·h/mL; log Pe [19]: impermeable; solubility kinetic at 15 h [20]: > 3 mg/mL; CL [21]: 53.1 mL/h; C0 [22]: 40 µg/mL
2.2,-1.1,,2.9,,> 0.15,N#CNC(=O)c1ccc(-c2ccc(O[C@H]3O[C@H](CO)[C@@H](O)[C@H](O)[C@@H]3O)cc2)cc1,,8.4,"pKa [24]: 2.5; solubility kinetic at 15 h, 500 µM [25]: > 0.15 mg/mL"
22,2.1,> 60,221,0.11,0.192,N#Cc1ccc(-c2ccc(O[C@H]3O[C@H](CO)[C@@H](O)[C@H](O)[C@@H]3O)c(Cl)c2)cc1,1.3,< 1,Cmax [26]: 10 µg/mL; Activity [27]: 0.094 µg/mL; Vz [28]: 52.8 mL; log10cfu [29]: 1.04; AUC(0-inf) [30]: 0.07 µg·h/mL; clearance [31]: 3.63 mL/min; C0 [32]: 0.36 µg/mL; log10cfu [33]: 1.78; t1/2 [34]: 10.2 min; log10cfu [35]: 2.68; log10cfu [36]: 1.07
1.8,0.2,> 60,13,0.52,> 0.25,O=C(c1ccc(-c2ccc(O[C@H]3O[C@H](CO)[C@@H](O)[C@H](O)[C@@H]3O)cc2)cc1)N1CCOCC1,5,3,Cmax [15]: 4610 µg/mL; Vz [16]: 28.3 mL; t1/2 [17]: 24 min; AUC(0-inf) [18]: 25.3 µg·h/mL; CL [21]: 49.4 mL/h; C0 [22]: 110 µg/mL
,,> 60,,< 0.01,,CNS(=O)(=O)c1ccc(-c2ccc(O[C@H]3O[C@H](CO)[C@@H](O)[C@H](O)[C@@H]3O)cc2)cc1,3.5,2.7,Cmax [15]: 387 µg/mL; Vz [16]: 19.5 mL; t1/2 [17]: 114 min; AUC(0-inf) [18]: 175 µg·h/mL; CL [21]: 7.1 mL/h; C0 [22]: 152 µg/mL
4,1.1,,19,,> 0.15,OC[C@H]1O[C@H](Oc2ccc(-c3cc(F)c(O)c(F)c3)cc2)[C@@H](O)[C@@H](O)[C@@H]1O,,3.7,pKa [24]: 6.5
